The subject of one test is C8166. Description: Effective dose which reduces the HIV-1 yield in C8166 cells by 90%. It counts as functional, Homo sapiens. An outline of the steps:
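C8166 cells at 1×10^8/mL infected with 1×10^5 CCID50 HIV-1 (from H9/IIIB supernatants) for 2 h at 37 °C, washed three times, then resuspended at 1×10^5/mL with compound for 3 days. Virus yield was measured by limiting-dilution end-point titration on C8166 (1:2 dilutions, four wells each, syncytia scored after 4 days, Reed–Muench CCID50/mL).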

In test [1] the test system is Vero. Description: Compound concentration required to reduce by 50% the number of fibroblast-like cells (Vero) after three cell cycles. It counts as functional. Conditions: Chlorocebus sabaeus, read-out: ID50 (the source's name). An outline of the steps: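 Vero monolayers seeded at 1×10^5 cells/mL in DMEM with 10% newborn calf serum and left to adhere overnight. Medium with various compound concentrations was then added for 3 days at 37 °C. Cells were trypsinized and counted on a Coulter counter. The 50% dose comes from linear regression of percent growth against untreated controls. Mean of three experiments.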

In a further test the test system is L1210. Description: Compound concentration required to reduce by 50% the number of murine lymphocytic leukemia (L1210) cells after three cell cycles. The following applies: Mus musculus, read-out: ID50 (the source's name). It is filed as functional. An outline of the steps: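 Mouse L1210 leukemia cells seeded at 1×10^5 cells/mL in RPMI-1640 with 10% FCS. Exposed to graded compound concentrations at 37 °C for 36 h, then counted on a Coulter counter. Growth is taken as a percentage of untreated controls, and the 50% dose is found by linear regression. Mean of three experiments.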

The nature of test [2]: Compound concentration required to reduce by 50% the number of T-MT4 lymphoblastoid cells after three cell cycles. It counts as functional. The following applies: Homo sapiens; read-out: ID50 (the source's name). An outline of the steps:
(§1)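 Suspension cultures seeded at 1×10^5 cells/mL in RPMI-1640 with 10% FCS. Grown with a range of compound concentrations at 37 °C for 72 h, then counted on a Coulter counter. Growth is expressed as a percentage of untreated controls, and the 50% inhibitory dose is taken by linear regression. Mean of three separate experiments.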

Test [3] can be described thus: Compound concentration required to reduce by 50% the number of T-C8166 lymphoblastoid cells after three cell cycles. It counts as functional. The following applies: Homo sapiens; read-out: ID50 (the source's name). The procedure, abridged: as §1
A short description of test [4]: Compound concentration required to reduce by 50% the number of T-H9 lymphoblastoid cells after three cell cycles. It is filed as functional. Conditions: Homo sapiens; read-out: ID50 (the source's name). The procedure, abridged:
as §1

Test [5] deals with Vero. Description: Concentration of compound required to reduce by 50% the number of african swine fever virus (ASFV) plaques in vero cells. The following applies: Chlorocebus sabaeus, read-out: ED50 (the source's name). It is filed as functional.
Test [6] deals with Vero. Description: Concentration of compound required to reduce by 50% the number of coxsackie virus plaques in vero cells. It is filed as functional. Conditions: Chlorocebus sabaeus, read-out: ED50 (the source's name).
Test [7] deals with Vero. Description: Concentration of compound required to reduce by 50% the number of herpes simplex virus (HSV-1) plaques in vero cells. It is filed as functional. The following applies: Chlorocebus sabaeus, read-out: ED50 (the source's name).
In test [8] the test system is Vero. Description: Concentration of compound required to reduce by 50% the number of vesicular stomatitis virus (VSV) plaques in vero cells. It is filed as functional. Conditions: Chlorocebus sabaeus, read-out: ED50 (the source's name).
In the next test the test system is Raji. Description: Compound concentration required to reduce by 50% the number of human B (Raji)cells after three cell cycles. The following applies: read-out: ID50 (the source's name). It is filed as functional. An outline of the steps:
as §1

The subject of test [9] is Vero. Description: Concentration of compound required to reduce by 50% the number of polio virus plaques in vero cells. The following applies: Chlorocebus sabaeus, read-out: ED50 (the source's name). It counts as functional.
A further test deals with H9. Description: Compound concentration required to reduce by 50% the number of H9 cells chronically infected with the HIV-1 (H9/IIIB) after three cell cycles. Conditions: Homo sapiens, read-out: ID50 (the source's name). It is filed as functional. The procedure, abridged:
as §1

As to `CCCCCn1nnc2c(C)nn(C3O[C@H](CO)[C@@H](O)[C@H]3O)c2c1=O` (stereo partly specified), the ED90 in the test on C8166 was over 200 µM. In addition, the IC50 is over 1.4 mM in the test with Vero [1]; over 1.4 mM in the test with L1210; 540 µM in test [2]; 280 µM in test [3]; 710 µM in [4]; 1.4 mM in the test on Raji. The EC50 in the test with Vero [5], with Vero [6], with Vero [7], in the test with Vero [8] and with Vero [9] was over 1.4 mM each time.
With `NC(=O)c1nn(C2O[C@H](CO)[C@@H](O)[C@H]2O)cc1[N+](=O)[O-]` (stereo partly specified), in the test with C8166, the ED90 was 25.4 µM. The IC50 was over 1.73 mM in the test on Vero [1]; over 1730 µM in the test with H9; over 1.73 mM with L1210; 80 µM in test [2]; 12 µM in [3]; over 1730 µM in test [4]. Further, the IC50 with Raji is over 1.73 mM. Moreover, the EC50 with Vero [5], in the test on Vero [6], in the test on Vero [7], in the test on Vero [8] and with Vero [9] was over 1.73 mM in each case.
For the compound `NC(=O)c1nn(C2O[C@H](CO)[C@@H](O)[C@H]2O)cc1Br` (stereo partly specified), the ED90 in the test with C8166 amounted to 12.2 µM. Besides, the IC50 in the test with Vero [1] was over 1.55 mM; in the test with H9 it was 50 µM; with L1210, over 1.55 mM; in test [2], 20 µM; in test [3], 4 µM; in test [4], 50 µM. For the same compound, the IC50 in the test with Raji is over 1.55 mM. Besides, the EC50 with Vero [5], in the test on Vero [6], in the test on Vero [7], in the test with Vero [8] and in the test with Vero [9] was over 1.55 mM each time.
In the test with C8166, `NC(=O)c1ccn(C2O[C@H](CO)[C@@H](O)[C@H]2O)n1` (stereo partly specified) gave an ED90 of over 900 µM. In addition, the IC50 was over 1.03 mM in the test on Vero [1]; over 1030 µM in the test on H9; over 1.03 mM in the test on L1210; over 1030 µM in test [2]; 900 µM in test [3]; 1030 µM in [4]. Also, in the test with Raji, the IC50 worked out at 1.03 mM. Further, the EC50 in the test on Vero [5], with Vero [6], in the test on Vero [7], in the test with Vero [8] and with Vero [9] was over 2.05 mM in each case.
Regarding `NC(=O)c1nn(C2O[C@H](CO)[C@@H](O)[C@H]2O)cc1N` (stereo partly specified), in the test on C8166, the ED90 is over 320 µM. For the same compound, the IC50 in the test on Vero [1] is over 1.83 mM; in the test on H9 it was 550 µM; in the test with L1210 it was over 1.83 mM; in [2] it was 470 µM; in test [3], 320 µM; in test [4] it was 580 µM. Also, the IC50 with Raji worked out at 1.28 mM. Further, the EC50 in the test with Vero [5], in the test with Vero [6], in the test with Vero [7], in the test with Vero [8] and in the test on Vero [9] was over 1.83 mM each time.
With `CN(Cc1cnc2nc(N)nc(N)c2n1)c1ccc(C(=O)N[C@@H](CCC(=O)O)C(=O)O)cc1` [METHOTREXATE], the IC50 stood at 2e-05 mM in the test with Vero [1]; 0.03 µM in the test on H9; 4e-05 mM in the test with L1210; 0.03 µM in [2]; 0.03 µM in [3]; 0.03 µM in [4]. Further, the IC50 in the test on Raji turned out to be 2e-05 mM.
As for `Cc1c([N+](=O)[O-])c(C(N)=O)nn1C1O[C@H](CO)[C@@H](O)[C@H]1O` (stereo partly specified), the ED90 in the test on C8166 was over 1650 µM. In addition, the IC50 was over 1.65 mM in the test on Vero [1]; over 1650 µM in the test with H9; over 1.65 mM in the test on L1210; 1490 µM in test [2]; over 1650 µM in test [3]; over 1650 µM in [4]. Further, in the test on Raji, the IC50 was over 1.65 mM. The EC50 with Vero [5], with Vero [6], in the test on Vero [7], with Vero [8] and in the test with Vero [9] was over 1.65 mM in each case.
As to `Cc1c(N)c(C(N)=O)nn1C1O[C@H](CO)[C@@H](O)[C@H]1O` (stereo partly specified), the ED90 with C8166 was over 1840 µM. Moreover, the IC50 with Vero [1] is over 1.84 mM; in the test on H9, over 1840 µM; in the test with L1210, over 1.84 mM; in test [2], over 1840 µM; in test [3], over 1840 µM; in [4] it was over 1840 µM. The IC50 in the test on Raji was over 1.84 mM. In addition, the EC50 in the test with Vero [5], in the test with Vero [6], in the test with Vero [7], with Vero [8] and with Vero [9] was over 1.84 mM in each case.
For the compound `Cc1cn([C@H]2C[C@H](N=[N+]=[N-])[C@@H](CO)O2)c(=O)[nH]c1=O` [ZIDOVUDINE], the ED90 in the test on C8166 amounted to 0.003 µM.
In the case of `COc1cccc2c1C(=O)c1c(O)c3c(c(O)c1C2=O)C[C@@](O)(C(=O)CO)C[C@@H]3O[C@H]1C[C@H](N)[C@H](O)[C@H](C)O1` [DOXORUBICIN], the IC50 with Vero [1] worked out at 0.0001 mM; in the test on H9, 0.01 µM; with L1210, 2e-05 mM; in [2], 0.01 µM; in test [3] it was 0.01 µM; in [4] it was 0.01 µM. In addition, the IC50 with Raji was found to be 1e-05 mM.
On to `N=C(N)N` [GUANIDINE], for which the EC50 with Vero [9] was 0.125 mM.
The compound `NC(=O)c1nn([C@@H]2O[C@H](CO)[C@@H](O)[C@H]2O)cc1I` showed an ED90 with C8166 of 20 µM. Also, the IC50 in the test on Vero [1] was over 1.35 mM; in the test on H9 it was 20 µM; in the test on L1210 it was over 1.35 mM; in test [2] it was 27 µM; in test [3] it was 8 µM; in test [4] it was 40 µM. Moreover, the IC50 with Raji was over 1.35 mM. In addition, the EC50 in the test on Vero [5] is over 1.35 mM; in the test with Vero [6], 0.12 mM; in the test with Vero [7], over 1.35 mM; with Vero [8], over 1.35 mM; with Vero [9], over 1.35 mM.
Take `Nc1nc2c(ncn2COCCO)c(=O)[nH]1` [ACYCLOVIR]: the EC50 with Vero [5] was over 1.3 mM; with Vero [7], 4e-05 mM.

Source of the values: ChEMBL document CHEMBL1125397, “Pyrazole-related nucleosides. Synthesis and antiviral/antitumor activity of some substituted pyrazole and pyrazolo[4,3-d]-1,2,3-triazin-4-one nucleosides” (1992).
